Test results taken from ChEMBL document CHEMBL4257549, “Design, synthesis and biological evaluation of benzimidazole-rhodanine conjugates as potent topoisomerase II inhibitors” (Medchemcomm, 2018).
Calls of active or inactive are those of the source. No cut-off for these calls is given here.

Organism: Homo sapiens
Assay: Inhibition of human topoisomerase 2-mediated pBR322 DNA relaxation at 20 uM after 30 mins by agarose gel electrophoresis
Conditions: not given

inhibition | Compound
Active | O=C(O)CN1C(=O)/C(=C/c2nc3ccccc3n2Cc2ccc(F)cc2)SC1=S
Active | Cc1ccc(C(=O)Cn2c(/C=C3\SC(=S)N(CC(=O)O)C3=O)nc3ccccc32)cc1
inactive | O=C(O)CN1C(=O)/C(=C/c2nc3ccccc3n2Cc2ccc([N+](=O)[O-])cc2)SC1=S
Active | O=C1NC(=S)S/C1=C\c1nc2ccccc2n1Cc1ccccc1F
inactive | O=C(O)CN1C(=O)/C(=C/c2nc3ccccc3n2Cc2cccc(F)c2)SC1=S
Active | O=C(O)CN1C(=O)/C(=C/c2nc3ccccc3n2Cc2ccc(Cl)cc2)SC1=S
Active | O=C(O)CN1C(=O)/C(=C/c2nc3ccccc3n2Cc2ccc(Br)cc2)SC1=S
inactive | N#Cc1ccc(Cn2c(/C=C3\SC(=S)N(CC(=O)O)C3=O)nc3ccccc32)cc1
Active | Cc1ccc(Cn2c(/C=C3\SC(=S)NC3=O)nc3ccccc32)cc1
inactive | Cc1ccc(Cn2c(/C=C3\SC(=S)N(CCC(=O)O)C3=O)nc3ccccc32)cc1
inactive | O=C(O)CCN1C(=O)/C(=C/c2nc3ccccc3n2Cc2ccccc2F)SC1=S

Tested on: A549
Assay: Cytotoxicity against human A549 cells after 48 hrs by MTT assay
Type: functional, cell-based
Conditions: A549, 48 h
Outline: (§1)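 Cells seeded at 5000 per well, left overnight, then exposed to compound at 0–50 μM for 48 h. MTT (20 μL of 2.5 mg mL−1) added for a further 4 h at 37 °C, formazan dissolved in DMSO, absorbance read at 570 nm. Quadruplicate wells, N > 2 determinations, mean IC50 taken as the concentration reducing cell number to 50%.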

Compound | IC50 [µM]
O=C(O)CN1C(=O)/C(=C/c2nc3ccccc3n2Cc2ccc(F)cc2)SC1=S | 3.57
Cc1ccc(C(=O)Cn2c(/C=C3\SC(=S)N(CC(=O)O)C3=O)nc3ccccc32)cc1 | 9.46
O=C(O)CN1C(=O)/C(=C/c2nc3ccccc3n2Cc2ccc([N+](=O)[O-])cc2)SC1=S | 11.4
O=C1NC(=S)S/C1=C\c1nc2ccccc2n1Cc1ccccc1F | > 50
O=C(O)CN1C(=O)/C(=C/c2nc3ccccc3n2Cc2cccc(F)c2)SC1=S | 23.2
O=C(O)CN1C(=O)/C(=C/c2nc3ccccc3n2Cc2ccc(Cl)cc2)SC1=S | 17.5
O=C(O)CN1C(=O)/C(=C/c2nc3ccccc3n2Cc2ccc(Br)cc2)SC1=S | 9.12
CC[C@@]1(O)C(=O)OCc2c1cc1n(c2=O)Cc2cc3ccccc3nc2-1 [CAMPTOTHECIN] | 2.21
N#Cc1ccc(Cn2c(/C=C3\SC(=S)N(CC(=O)O)C3=O)nc3ccccc32)cc1 | 26.6
Cc1ccc(Cn2c(/C=C3\SC(=S)NC3=O)nc3ccccc32)cc1 | 5.31
Cc1ccc(Cn2c(/C=C3\SC(=S)N(CCC(=O)O)C3=O)nc3ccccc32)cc1 | 8.74
O=C(O)CCN1C(=O)/C(=C/c2nc3ccccc3n2Cc2ccccc2F)SC1=S | 18.7

Tested on: HeLa
Assay: Cytotoxicity against human HeLa cells after 48 hrs by MTT assay
Type: functional, cell-based
Conditions: not given
Outline: as §1

Compound | IC50 [µM]
O=C(O)CN1C(=O)/C(=C/c2nc3ccccc3n2Cc2ccc(F)cc2)SC1=S | 13.9
Cc1ccc(C(=O)Cn2c(/C=C3\SC(=S)N(CC(=O)O)C3=O)nc3ccccc32)cc1 | 27.4
O=C(O)CN1C(=O)/C(=C/c2nc3ccccc3n2Cc2ccc([N+](=O)[O-])cc2)SC1=S | 18.6
O=C1NC(=S)S/C1=C\c1nc2ccccc2n1Cc1ccccc1F | 36.1
O=C(O)CN1C(=O)/C(=C/c2nc3ccccc3n2Cc2cccc(F)c2)SC1=S | > 50
O=C(O)CN1C(=O)/C(=C/c2nc3ccccc3n2Cc2ccc(Cl)cc2)SC1=S | 8.72
O=C(O)CN1C(=O)/C(=C/c2nc3ccccc3n2Cc2ccc(Br)cc2)SC1=S | 12.9
CC[C@@]1(O)C(=O)OCc2c1cc1n(c2=O)Cc2cc3ccccc3nc2-1 [CAMPTOTHECIN] | > 50
N#Cc1ccc(Cn2c(/C=C3\SC(=S)N(CC(=O)O)C3=O)nc3ccccc32)cc1 | 16.3
Cc1ccc(Cn2c(/C=C3\SC(=S)NC3=O)nc3ccccc32)cc1 | 25.2
Cc1ccc(Cn2c(/C=C3\SC(=S)N(CCC(=O)O)C3=O)nc3ccccc32)cc1 | 11.2
O=C(O)CCN1C(=O)/C(=C/c2nc3ccccc3n2Cc2ccccc2F)SC1=S | 26.5

Tested on: Raji
Assay: Cytotoxicity against human Raji cells after 48 hrs by MTT assay
Type: functional, cell-based
Conditions: not given
Outline: as §1

Compound | IC50 [µM]
O=C(O)CN1C(=O)/C(=C/c2nc3ccccc3n2Cc2ccc(F)cc2)SC1=S | 1.77
Cc1ccc(C(=O)Cn2c(/C=C3\SC(=S)N(CC(=O)O)C3=O)nc3ccccc32)cc1 | 12.3
O=C(O)CN1C(=O)/C(=C/c2nc3ccccc3n2Cc2ccc([N+](=O)[O-])cc2)SC1=S | 2.51
O=C1NC(=S)S/C1=C\c1nc2ccccc2n1Cc1ccccc1F | 25.5
O=C(O)CN1C(=O)/C(=C/c2nc3ccccc3n2Cc2cccc(F)c2)SC1=S | 13.3
O=C(O)CN1C(=O)/C(=C/c2nc3ccccc3n2Cc2ccc(Cl)cc2)SC1=S | 11.4
O=C(O)CN1C(=O)/C(=C/c2nc3ccccc3n2Cc2ccc(Br)cc2)SC1=S | 1.19
CC[C@@]1(O)C(=O)OCc2c1cc1n(c2=O)Cc2cc3ccccc3nc2-1 [CAMPTOTHECIN] | 3.27
N#Cc1ccc(Cn2c(/C=C3\SC(=S)N(CC(=O)O)C3=O)nc3ccccc32)cc1 | 9.78
Cc1ccc(Cn2c(/C=C3\SC(=S)NC3=O)nc3ccccc32)cc1 | 4.48
Cc1ccc(Cn2c(/C=C3\SC(=S)N(CCC(=O)O)C3=O)nc3ccccc32)cc1 | 6.68
O=C(O)CCN1C(=O)/C(=C/c2nc3ccccc3n2Cc2ccccc2F)SC1=S | 11.3

Tested on: MDA-MB-231
Assay: Cytotoxicity against human MDA-MB-231 cells after 48 hrs by MTT assay
Type: functional, cell-based
Conditions: MDA-MB-231, 48 h
Outline: as §1

Compound | IC50 [µM]
O=C(O)CN1C(=O)/C(=C/c2nc3ccccc3n2Cc2ccc(F)cc2)SC1=S | 2.62
Cc1ccc(C(=O)Cn2c(/C=C3\SC(=S)N(CC(=O)O)C3=O)nc3ccccc32)cc1 | 16.9
O=C(O)CN1C(=O)/C(=C/c2nc3ccccc3n2Cc2ccc([N+](=O)[O-])cc2)SC1=S | 7.76
O=C1NC(=S)S/C1=C\c1nc2ccccc2n1Cc1ccccc1F | 21.3
O=C(O)CN1C(=O)/C(=C/c2nc3ccccc3n2Cc2cccc(F)c2)SC1=S | 22.5
O=C(O)CN1C(=O)/C(=C/c2nc3ccccc3n2Cc2ccc(Cl)cc2)SC1=S | 5.58
O=C(O)CN1C(=O)/C(=C/c2nc3ccccc3n2Cc2ccc(Br)cc2)SC1=S | 8.72
CC[C@@]1(O)C(=O)OCc2c1cc1n(c2=O)Cc2cc3ccccc3nc2-1 [CAMPTOTHECIN] | 16.4
N#Cc1ccc(Cn2c(/C=C3\SC(=S)N(CC(=O)O)C3=O)nc3ccccc32)cc1 | 11.2
Cc1ccc(Cn2c(/C=C3\SC(=S)NC3=O)nc3ccccc32)cc1 | 6.42
Cc1ccc(Cn2c(/C=C3\SC(=S)N(CCC(=O)O)C3=O)nc3ccccc32)cc1 | 3.79
O=C(O)CCN1C(=O)/C(=C/c2nc3ccccc3n2Cc2ccccc2F)SC1=S | 9.53

Molecular target: T1, DNA topoisomerase 1 (Homo sapiens) (UniProt P11387)
T1 sequence (whole entry): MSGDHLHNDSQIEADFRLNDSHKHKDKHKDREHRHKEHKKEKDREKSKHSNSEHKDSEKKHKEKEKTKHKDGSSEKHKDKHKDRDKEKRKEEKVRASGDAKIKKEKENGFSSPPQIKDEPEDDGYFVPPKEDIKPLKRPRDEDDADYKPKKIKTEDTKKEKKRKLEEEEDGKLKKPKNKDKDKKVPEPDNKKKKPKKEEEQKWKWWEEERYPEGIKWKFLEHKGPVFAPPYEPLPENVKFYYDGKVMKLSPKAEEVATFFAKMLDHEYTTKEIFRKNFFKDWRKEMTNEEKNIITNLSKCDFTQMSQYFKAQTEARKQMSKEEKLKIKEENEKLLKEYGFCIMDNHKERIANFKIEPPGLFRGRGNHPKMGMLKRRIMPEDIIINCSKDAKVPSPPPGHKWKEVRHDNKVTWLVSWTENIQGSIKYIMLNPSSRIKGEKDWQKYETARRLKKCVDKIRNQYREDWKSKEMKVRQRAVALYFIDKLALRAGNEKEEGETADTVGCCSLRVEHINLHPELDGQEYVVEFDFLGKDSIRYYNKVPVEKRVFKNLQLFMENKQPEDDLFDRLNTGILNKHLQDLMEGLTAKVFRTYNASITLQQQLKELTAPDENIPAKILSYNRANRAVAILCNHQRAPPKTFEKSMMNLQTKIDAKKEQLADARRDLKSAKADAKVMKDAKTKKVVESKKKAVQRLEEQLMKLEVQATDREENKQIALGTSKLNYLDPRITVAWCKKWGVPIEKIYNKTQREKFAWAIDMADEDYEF
Assay: Inhibition of topoisomerase 1 (unknown origin)-mediated pBR322 DNA relaxation at 50 uM after 30 mins by agarose gel electrophoresis
Conditions: not given
Outline: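 Topo I relaxation of pBR322 with compound at 30 min, 37 °C, camptothecin positive control. Stopped with SDS/bromophenol blue/glycerol dye, run on 1% agarose in TAE for 1.5 h, Ged Red stained, UV visualized.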

inhibition | Compound
inactive | O=C(O)CN1C(=O)/C(=C/c2nc3ccccc3n2Cc2ccc(F)cc2)SC1=S
inactive | Cc1ccc(C(=O)Cn2c(/C=C3\SC(=S)N(CC(=O)O)C3=O)nc3ccccc32)cc1
inactive | O=C(O)CN1C(=O)/C(=C/c2nc3ccccc3n2Cc2ccc([N+](=O)[O-])cc2)SC1=S
inactive | O=C1NC(=S)S/C1=C\c1nc2ccccc2n1Cc1ccccc1F
inactive | O=C(O)CN1C(=O)/C(=C/c2nc3ccccc3n2Cc2cccc(F)c2)SC1=S
inactive | O=C(O)CN1C(=O)/C(=C/c2nc3ccccc3n2Cc2ccc(Cl)cc2)SC1=S
inactive | O=C(O)CN1C(=O)/C(=C/c2nc3ccccc3n2Cc2ccc(Br)cc2)SC1=S
inactive | N#Cc1ccc(Cn2c(/C=C3\SC(=S)N(CC(=O)O)C3=O)nc3ccccc32)cc1
inactive | Cc1ccc(Cn2c(/C=C3\SC(=S)NC3=O)nc3ccccc32)cc1
inactive | Cc1ccc(Cn2c(/C=C3\SC(=S)N(CCC(=O)O)C3=O)nc3ccccc32)cc1
inactive | O=C(O)CCN1C(=O)/C(=C/c2nc3ccccc3n2Cc2ccccc2F)SC1=S

Tested on: HL-60
Assay: Cytotoxicity against human HL60 cells after 48 hrs by MTT assay
Type: functional, cell-based
Conditions: HL-60, 48 h
Outline: as §1

Compound | IC50 [µM]
O=C(O)CN1C(=O)/C(=C/c2nc3ccccc3n2Cc2ccc(F)cc2)SC1=S | 1.42
Cc1ccc(C(=O)Cn2c(/C=C3\SC(=S)N(CC(=O)O)C3=O)nc3ccccc32)cc1 | 15.9
O=C(O)CN1C(=O)/C(=C/c2nc3ccccc3n2Cc2ccc([N+](=O)[O-])cc2)SC1=S | 5.32
O=C1NC(=S)S/C1=C\c1nc2ccccc2n1Cc1ccccc1F | 8.42
O=C(O)CN1C(=O)/C(=C/c2nc3ccccc3n2Cc2cccc(F)c2)SC1=S | 7.21
O=C(O)CN1C(=O)/C(=C/c2nc3ccccc3n2Cc2ccc(Cl)cc2)SC1=S | 2.65
O=C(O)CN1C(=O)/C(=C/c2nc3ccccc3n2Cc2ccc(Br)cc2)SC1=S | 0.87
CC[C@@]1(O)C(=O)OCc2c1cc1n(c2=O)Cc2cc3ccccc3nc2-1 [CAMPTOTHECIN] | 0.42
N#Cc1ccc(Cn2c(/C=C3\SC(=S)N(CC(=O)O)C3=O)nc3ccccc32)cc1 | 7.64
Cc1ccc(Cn2c(/C=C3\SC(=S)NC3=O)nc3ccccc32)cc1 | 2.66
Cc1ccc(Cn2c(/C=C3\SC(=S)N(CCC(=O)O)C3=O)nc3ccccc32)cc1 | 4.14
O=C(O)CCN1C(=O)/C(=C/c2nc3ccccc3n2Cc2ccccc2F)SC1=S | 5.72

Tested on: PC-3
Assay: Cytotoxicity against human PC3 cells after 48 hrs by MTT assay
Type: functional, cell-based
Conditions: PC-3, 48 h
Outline: as §1

Compound | IC50 [µM]
O=C(O)CN1C(=O)/C(=C/c2nc3ccccc3n2Cc2ccc(F)cc2)SC1=S | 4.86
Cc1ccc(C(=O)Cn2c(/C=C3\SC(=S)N(CC(=O)O)C3=O)nc3ccccc32)cc1 | 8.75
O=C(O)CN1C(=O)/C(=C/c2nc3ccccc3n2Cc2ccc([N+](=O)[O-])cc2)SC1=S | 8.27
O=C1NC(=S)S/C1=C\c1nc2ccccc2n1Cc1ccccc1F | > 50
O=C(O)CN1C(=O)/C(=C/c2nc3ccccc3n2Cc2cccc(F)c2)SC1=S | 35.7
O=C(O)CN1C(=O)/C(=C/c2nc3ccccc3n2Cc2ccc(Cl)cc2)SC1=S | 9.67
O=C(O)CN1C(=O)/C(=C/c2nc3ccccc3n2Cc2ccc(Br)cc2)SC1=S | 8.49
CC[C@@]1(O)C(=O)OCc2c1cc1n(c2=O)Cc2cc3ccccc3nc2-1 [CAMPTOTHECIN] | 18.2
N#Cc1ccc(Cn2c(/C=C3\SC(=S)N(CC(=O)O)C3=O)nc3ccccc32)cc1 | 14.4
Cc1ccc(Cn2c(/C=C3\SC(=S)NC3=O)nc3ccccc32)cc1 | 9.78
Cc1ccc(Cn2c(/C=C3\SC(=S)N(CCC(=O)O)C3=O)nc3ccccc32)cc1 | 9.31
O=C(O)CCN1C(=O)/C(=C/c2nc3ccccc3n2Cc2ccccc2F)SC1=S | 28.6
